Data set [1] has as its target Bromodomain-containing protein 7 (Homo sapiens, UniProt Q9NPI1). Nature of the data set: Inhibition of human BRD7 (L125 to R254 residues) expressed in mammalian expression system by BROMOscan assay.
The subject of data set [2] is OPM-2. Nature of the data set: Antitumor activity against human OPM2 cells xenografted in SCID-Beige mouse assessed as tumor growth inhibition at 30 mg/kg, po qd for 21 days measured twice per week during compound dosing relative to control. The data set is classed as functional. The settings on record: OPM-2, po, 504 h, read-out: TGI.
Data set [3] addresses SWI/SNF-related matrix-associated actin-dependent regulator of chromatin subfamily A member 2 (Homo sapiens, UniProt P51531). Description: Inhibition of human SMARCA2 (S1377 to Q1486 residues) expressed in bacterial expression system by BROMOscan assay.
The target of data set [4] is Chromatin remodeling regulator CECR2 (Homo sapiens, UniProt Q9BXF3). Nature of the data set: Inhibition of human CECR2 (P423 to D543 residues) expressed in bacterial expression system by BROMOscan assay.
For data set [5], the system named is Mus musculus. Nature of the data set: Toxicity in SCID-Beige mouse assessed as body weight loss at 30 mg/kg, po qd for 21 days measured during compound dosing relative to control. It counts as organism-based. The settings on record: in vivo, 504 h.
In data set [6] the target is Histone acetyltransferase KAT2A (Homo sapiens, UniProt Q92830). Nature of the data set: Inhibition of human GCN5L2 (E726 to K837 residues) expressed in bacterial expression system by BROMOscan assay.
For data set [7], the target named is Transcription initiation factor TFIID subunit 1-like (Homo sapiens, UniProt Q8IZX4). Description: Inhibition of human TAF1L (Q1523 to D1654 residues) expressed in bacterial expression system by BROMOscan assay.
The target of data set [8] is SWI/SNF-related matrix-associated actin-dependent regulator of chromatin subfamily A member 4 (Homo sapiens, UniProt P51532). Description: Inhibition of human SMARCA4 (A1448 to S1575 residues) expressed in bacterial expression system by BROMOscan assay.
In data set [9] the target is Bromodomain-containing protein 9 (Homo sapiens) (UniProt Q9H8M2). Description: Inhibition of human BRD9 isoform 1 (R130 to V259 residues) expressed in bacterial expression system at 1 uM by BROMOscan assay relative to control.
The target in data set [10] is Protein polybromo-1 (Homo sapiens, UniProt Q86U86). Description: Inhibition of human PBRM1 bromodomain 5 (S645 to D766 residues) expressed in bacterial expression system by BROMOscan assay.
The subject of data set [11] is OPM-2. Description: Antitumor activity against human OPM2 cells xenografted in SCID-Beige mouse assessed as tumor growth inhibition at 150 mg/kg, po qd for 21 days measured twice per week during compound dosing relative to control. It counts as functional. The settings on record: OPM-2, po, 504 h, read-out: TGI. (In general: A xenograft is tissue or cells of one species grown in another, often human tumour cells in immunodeficient mice.)

The target of data set [12] is Bromodomain-containing protein 1 (Homo sapiens, UniProt O95696). Nature of the data set: Inhibition of human BRD1 (E556 to A688 residues) expressed in bacterial expression system by BROMOscan assay.
In data set [13] the test system is Mus musculus. Description: Toxicity in SCID-Beige mouse assessed as body weight loss at 150 mg/kg, po qd for 21 days measured during compound dosing relative to control. Particulars: in vivo, 504 h. The data set is classed as organism-based.
The target in data set [14] is Bromodomain adjacent to zinc finger domain protein 2B (Homo sapiens, UniProt Q9UIF8). Nature of the data set: Inhibition of human BAZ2B (S2054 to S2168 residues) expressed in bacterial expression system by BROMOscan assay.
Data set [15] can be described thus: Toxicity in po dosed SCID-Beige mouse administered once daily. Particulars: in vivo. It counts as organism-based. The gist of the method: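 Oral once-daily dosing in mice bearing OPM-2 multiple myeloma xenografts. Tolerability was judged from mean body-weight loss over the course of the study.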
Data set [16] concerns the target Histone acetyltransferase KAT2B (Homo sapiens, UniProt Q92831). Description: Inhibition of human PCAF (G715 to D831 residues) expressed in mammalian expression system by BROMOscan assay.
Data set [17] relates to OPM-2. Description: Antitumor activity against human OPM2 cells xenografted in SCID-Beige mouse assessed as tumor growth inhibition at 100 mg/kg, po bid for 14 days measured twice per week during compound dosing relative to control. The data set is classed as functional. The settings on record: OPM-2, po, 336 h, read-out: TGI.
Data set [18] concerns OPM-2. Description: Antitumor activity against human OPM2 cells xenografted in SCID-Beige mouse assessed as tumor growth inhibition at 100 mg/kg, po qd for 14 days measured twice per week during compound dosing relative to control. It counts as functional. Particulars: OPM-2, po, 336 h, read-out: TGI. The essentials: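 OPM-2 multiple myeloma xenografts in mice dosed orally over 14 days. Either once daily at 100 mg/kg or twice daily at 50 mg/kg ×2, the same total dose. Tumor growth inhibition was calculated over the treatment period. Mean ± SE, n = 10 per group.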

pIC50: −log10 of the molar value. Some results are limits rather than exact numbers.

Bromodomain adjacent to zinc finger domain protein 2B, sequence (Q9UIF8 whole entry, the tested form may be a part): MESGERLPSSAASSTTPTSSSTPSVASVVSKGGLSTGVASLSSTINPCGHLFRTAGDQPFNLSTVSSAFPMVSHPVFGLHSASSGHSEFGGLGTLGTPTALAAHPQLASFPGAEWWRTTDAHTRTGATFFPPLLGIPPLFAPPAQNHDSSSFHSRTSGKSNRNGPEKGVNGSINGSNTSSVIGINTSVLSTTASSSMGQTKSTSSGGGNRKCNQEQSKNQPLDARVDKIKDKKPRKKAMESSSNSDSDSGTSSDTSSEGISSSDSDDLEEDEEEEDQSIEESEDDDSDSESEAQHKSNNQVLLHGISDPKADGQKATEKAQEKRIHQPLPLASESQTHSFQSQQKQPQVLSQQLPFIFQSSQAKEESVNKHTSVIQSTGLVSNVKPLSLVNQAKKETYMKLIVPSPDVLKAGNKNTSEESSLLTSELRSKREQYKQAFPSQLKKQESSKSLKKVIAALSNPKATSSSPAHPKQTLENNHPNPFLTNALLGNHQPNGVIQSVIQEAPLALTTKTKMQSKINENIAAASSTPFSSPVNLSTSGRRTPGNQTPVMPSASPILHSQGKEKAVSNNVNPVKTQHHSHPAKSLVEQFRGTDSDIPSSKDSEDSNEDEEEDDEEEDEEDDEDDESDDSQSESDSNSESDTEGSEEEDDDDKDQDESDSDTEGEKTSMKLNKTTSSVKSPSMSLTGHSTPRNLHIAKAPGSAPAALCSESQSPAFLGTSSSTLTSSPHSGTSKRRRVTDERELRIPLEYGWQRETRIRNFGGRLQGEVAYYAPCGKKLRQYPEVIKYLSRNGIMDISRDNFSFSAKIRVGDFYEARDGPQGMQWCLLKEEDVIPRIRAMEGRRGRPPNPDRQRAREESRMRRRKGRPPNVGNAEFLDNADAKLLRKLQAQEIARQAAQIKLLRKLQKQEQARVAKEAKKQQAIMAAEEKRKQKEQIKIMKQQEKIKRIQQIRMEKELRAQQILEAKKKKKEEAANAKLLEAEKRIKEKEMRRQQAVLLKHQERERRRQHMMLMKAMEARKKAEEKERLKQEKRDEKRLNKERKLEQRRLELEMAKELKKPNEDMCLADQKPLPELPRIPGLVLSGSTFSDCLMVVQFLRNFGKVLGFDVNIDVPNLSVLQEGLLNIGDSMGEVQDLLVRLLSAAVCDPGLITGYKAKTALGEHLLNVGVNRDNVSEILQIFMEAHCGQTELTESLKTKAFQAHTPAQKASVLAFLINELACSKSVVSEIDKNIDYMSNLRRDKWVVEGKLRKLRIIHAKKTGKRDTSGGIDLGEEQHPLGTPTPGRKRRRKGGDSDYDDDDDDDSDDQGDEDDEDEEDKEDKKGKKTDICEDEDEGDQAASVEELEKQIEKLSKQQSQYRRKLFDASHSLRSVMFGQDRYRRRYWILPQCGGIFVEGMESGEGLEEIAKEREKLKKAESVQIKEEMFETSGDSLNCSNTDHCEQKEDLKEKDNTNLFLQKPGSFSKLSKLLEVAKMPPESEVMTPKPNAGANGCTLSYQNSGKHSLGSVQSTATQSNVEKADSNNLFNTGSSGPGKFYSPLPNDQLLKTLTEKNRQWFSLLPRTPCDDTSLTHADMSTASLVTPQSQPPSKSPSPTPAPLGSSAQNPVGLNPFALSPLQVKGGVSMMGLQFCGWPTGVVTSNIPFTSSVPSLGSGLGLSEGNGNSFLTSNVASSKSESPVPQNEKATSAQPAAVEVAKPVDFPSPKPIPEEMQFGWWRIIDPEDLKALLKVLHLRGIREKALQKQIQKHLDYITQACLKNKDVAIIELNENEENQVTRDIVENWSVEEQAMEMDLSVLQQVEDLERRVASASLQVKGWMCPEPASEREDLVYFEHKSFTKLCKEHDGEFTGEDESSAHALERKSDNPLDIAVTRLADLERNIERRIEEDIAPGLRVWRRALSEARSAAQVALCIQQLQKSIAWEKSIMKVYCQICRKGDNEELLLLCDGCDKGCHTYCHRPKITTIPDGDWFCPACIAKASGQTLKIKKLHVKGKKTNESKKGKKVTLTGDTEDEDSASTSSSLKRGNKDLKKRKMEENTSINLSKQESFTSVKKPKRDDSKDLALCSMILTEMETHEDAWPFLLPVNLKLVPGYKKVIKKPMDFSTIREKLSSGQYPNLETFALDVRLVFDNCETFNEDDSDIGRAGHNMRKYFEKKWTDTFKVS
Protein polybromo-1, sequence (Q86U86 whole entry, the tested form may be a part): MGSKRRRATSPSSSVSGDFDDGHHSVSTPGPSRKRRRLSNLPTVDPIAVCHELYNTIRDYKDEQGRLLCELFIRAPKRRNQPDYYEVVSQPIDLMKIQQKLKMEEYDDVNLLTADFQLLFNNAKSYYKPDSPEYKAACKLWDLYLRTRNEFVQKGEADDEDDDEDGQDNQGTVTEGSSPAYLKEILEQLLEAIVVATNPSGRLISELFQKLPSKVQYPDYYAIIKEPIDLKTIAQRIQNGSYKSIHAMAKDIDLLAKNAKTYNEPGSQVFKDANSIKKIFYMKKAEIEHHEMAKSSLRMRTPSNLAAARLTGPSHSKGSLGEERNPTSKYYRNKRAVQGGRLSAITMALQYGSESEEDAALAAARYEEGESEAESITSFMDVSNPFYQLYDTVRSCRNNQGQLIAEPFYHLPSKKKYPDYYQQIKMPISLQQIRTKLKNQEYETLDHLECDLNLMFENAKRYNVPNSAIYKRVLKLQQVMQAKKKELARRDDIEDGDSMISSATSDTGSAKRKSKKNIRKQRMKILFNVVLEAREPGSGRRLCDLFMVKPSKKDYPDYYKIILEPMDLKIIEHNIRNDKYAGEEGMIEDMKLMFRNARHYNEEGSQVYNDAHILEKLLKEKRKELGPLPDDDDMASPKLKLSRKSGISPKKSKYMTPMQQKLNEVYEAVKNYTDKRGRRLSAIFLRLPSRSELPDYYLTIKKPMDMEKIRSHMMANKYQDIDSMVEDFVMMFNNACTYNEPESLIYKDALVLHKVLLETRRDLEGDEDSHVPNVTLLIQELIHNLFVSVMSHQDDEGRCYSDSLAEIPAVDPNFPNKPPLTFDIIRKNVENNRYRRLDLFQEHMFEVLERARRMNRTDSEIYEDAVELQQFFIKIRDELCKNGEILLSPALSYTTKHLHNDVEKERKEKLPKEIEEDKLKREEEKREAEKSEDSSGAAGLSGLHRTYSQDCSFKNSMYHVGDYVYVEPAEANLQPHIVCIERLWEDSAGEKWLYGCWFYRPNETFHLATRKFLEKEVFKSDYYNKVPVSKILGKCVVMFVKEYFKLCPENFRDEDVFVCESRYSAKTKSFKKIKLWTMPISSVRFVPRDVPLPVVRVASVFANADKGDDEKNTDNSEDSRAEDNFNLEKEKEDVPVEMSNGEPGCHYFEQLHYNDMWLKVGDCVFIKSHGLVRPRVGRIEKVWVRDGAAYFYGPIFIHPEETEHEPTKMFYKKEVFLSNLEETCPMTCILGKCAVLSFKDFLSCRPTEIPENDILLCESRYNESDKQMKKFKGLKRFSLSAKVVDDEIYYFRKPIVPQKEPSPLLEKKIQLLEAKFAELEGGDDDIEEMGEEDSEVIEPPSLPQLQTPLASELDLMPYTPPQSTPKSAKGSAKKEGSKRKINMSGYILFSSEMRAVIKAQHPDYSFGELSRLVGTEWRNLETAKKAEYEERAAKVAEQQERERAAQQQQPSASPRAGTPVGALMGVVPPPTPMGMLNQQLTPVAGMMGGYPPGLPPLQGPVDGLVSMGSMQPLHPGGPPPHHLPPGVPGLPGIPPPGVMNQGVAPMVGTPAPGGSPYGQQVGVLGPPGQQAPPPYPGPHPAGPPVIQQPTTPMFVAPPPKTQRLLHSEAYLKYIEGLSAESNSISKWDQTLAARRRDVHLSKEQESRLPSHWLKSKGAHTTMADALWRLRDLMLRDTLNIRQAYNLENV
Histone acetyltransferase KAT2A, sequence (Q92830 whole entry, the tested form may be a part): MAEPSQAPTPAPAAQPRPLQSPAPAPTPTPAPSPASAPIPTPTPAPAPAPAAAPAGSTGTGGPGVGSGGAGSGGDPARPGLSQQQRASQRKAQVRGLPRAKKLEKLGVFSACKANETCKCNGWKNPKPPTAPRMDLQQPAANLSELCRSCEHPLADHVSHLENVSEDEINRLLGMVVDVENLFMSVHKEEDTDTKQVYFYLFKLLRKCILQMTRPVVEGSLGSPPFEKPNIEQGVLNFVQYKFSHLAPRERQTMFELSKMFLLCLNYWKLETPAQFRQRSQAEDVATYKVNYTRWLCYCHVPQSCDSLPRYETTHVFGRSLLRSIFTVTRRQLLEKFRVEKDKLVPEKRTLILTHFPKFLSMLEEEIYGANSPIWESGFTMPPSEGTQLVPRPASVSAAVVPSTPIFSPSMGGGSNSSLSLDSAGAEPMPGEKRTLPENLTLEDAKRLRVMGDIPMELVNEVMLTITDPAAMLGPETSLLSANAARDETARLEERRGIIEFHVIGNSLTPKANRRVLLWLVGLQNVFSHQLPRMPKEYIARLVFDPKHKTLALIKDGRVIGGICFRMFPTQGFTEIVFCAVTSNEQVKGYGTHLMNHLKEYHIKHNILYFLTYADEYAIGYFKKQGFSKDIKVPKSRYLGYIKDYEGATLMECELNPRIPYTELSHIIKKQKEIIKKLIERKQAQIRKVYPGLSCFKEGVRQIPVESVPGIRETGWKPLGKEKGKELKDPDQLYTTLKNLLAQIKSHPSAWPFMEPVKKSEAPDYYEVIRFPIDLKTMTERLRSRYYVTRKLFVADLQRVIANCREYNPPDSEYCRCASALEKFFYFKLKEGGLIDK

As for `Cn1cc(-c2cc(S(C)(=O)=O)ccc2Oc2ccc(F)cc2F)c2cc[nH]c(=O)c21`, the pIC50 in data set [1], in data set [3], in [4], in data set [6], in data set [7] and in [8] was under 6.00 throughout. Also, in data set [10], the pIC50 was under 6.00. Also, in [2], the inhibition in vivo at 30 mg/kg was determined as 64%. Besides, the Activity in data set [5] was in the range of 1 to 3%. Moreover, in data set [9], the inhibition was 88%.

Take `Cc1[nH]c(-c2cc(S(C)(=O)=O)ccc2Oc2ccc(F)cc2F)c2c1C(=O)NCC2`: the inhibition in vivo at 150 mg/kg in data set [11] was 68%. The pIC50 in [12] and in [14] was under 6.00 each time. Also, in [13], the Activity lay within 1 to 3%.

Regarding `Cc1[nH]c(-c2cc(NS(C)(=O)=O)ccc2Oc2ccccc2)c2c1C(=O)CCC2`, in data set [15], the MTD worked out at 100 mg/kg/day. In addition, the pIC50 in [1] was under 6.00; in data set [12] it was under 6.00; in data set [3] it was 6.00; in [4], under 6.00; in data set [16] it was under 6.00; in [6], under 6.00. Moreover, the pIC50 in data set [7], in data set [8], in data set [10] and in [14] was under 6.00 each time. In data set [9], this compound came in with an inhibition of 67%. Further, the inhibition in vivo at 100 mg/kg was 73% in data set [17] and 53% in data set [18].

One may read the pIC50 as −log10 of the IC50, conventionally taken in molar units. As a reminder, the inhibition is the relative decrease from the control value, in per cent. Lower therefore signals a response near the control.

For the origin of these results see ChEMBL document CHEMBL4038268, “Methylpyrrole inhibitors of BET bromodomains” (Bioorg Med Chem Lett, 2017).
